Measured values reported in ChEMBL document CHEMBL1125290, “Bis basic substituted diaminobenzobisthiazoles as potential antiarthritic agents” (1992).

Tests used:
Assay type in all cases: functional
Rattus norvegicus [1] = test: Antiinflammatory activity against D-adjuvant arthritis in injected rat paw at the dose of 200 mg/kg by oral administration
Rattus norvegicus [2] = test: Antiinflammatory activity against D-adjuvant arthritis in uninjected rat paw at the dose of 200 mg/kg by oral administration
Rattus norvegicus [3] = test: Antiinflammatory activity against carrageenan induced rat paw edema (CPE), dosed orally
How it was run: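 Male Sprague–Dawley rats (150 ± 10 g), five per group. Compound or vehicle given orally in 0.5% methylcellulose 1 h before subplantar injection of 0.1 mL 1% carrageenan in saline into the right hind paw. Paw volume measured by mercury displacement before dosing and 3 h after carrageenan; the difference is the edema volume. ANOVA with Dunnett's t test.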

Rattus norvegicus [4] = organism: Rattus norvegicus; test: Antiinflammatory activity in D-adjuvant induced arthritis in rat measured by the change in body weight; parameters: concentration or dose not given beside the values
Rattus norvegicus [5] = test: Antiinflammatory activity against D-adjuvant arthritis in injected rat paw at the dose of 25 mg/kg by oral administration
Rattus norvegicus [6] = test: Antiinflammatory activity against D-adjuvant arthritis in uninjected rat paw at the dose of 25 mg/kg by oral administration
Rattus norvegicus [7] = test: Antiinflammatory activity against D-adjuvant arthritis in uninjected rat paw at the dose of 50 mg/kg by oral administration
How it was run: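 Rat developing adjuvant arthritis screen with oral dosing on a prophylactic protocol. Percent change in body weight versus untreated animals was recorded as a preliminary toxicity sign. Significance was assessed against controls by two-tailed Student's t test, p < 0.05.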

Rattus norvegicus [8] = test: Antiinflammatory activity against D-adjuvant arthritis in injected rat paw at the dose of 50 mg/kg by oral administration

SMILES	inhibition in vivo at 200 mg/kg (Rattus norvegicus [1]) [%]	inhibition in vivo at 200 mg/kg (Rattus norvegicus [2]) [%]	Inhibition (Rattus norvegicus [3]) [%]	Activity (Rattus norvegicus [4]) [%]	inhibition in vivo at 25 mg/kg (Rattus norvegicus [5]) [%]	inhibition in vivo at 25 mg/kg (Rattus norvegicus [6]) [%]	inhibition in vivo at 50 mg/kg (Rattus norvegicus [7]) [%]	inhibition in vivo at 50 mg/kg (Rattus norvegicus [8]) [%]
N#Cc1c2sc(N)nc2c(Cl)c2nc(N)sc12	47	37	7	3	–	–	–	–
CCNCC(=O)Nc1nc2cc3nc(NC(=O)CNCC)sc3cc2s1.Cl.Cl	–	–	21	-28	79	100	–	–
CNc1nc2cc3nc(NC)sc3cc2s1.Cl.Cl	–	–	24	-30	71	100	–	–
O=C(O)CNc1nc2cc3nc(NCC(=O)O)sc3cc2s1	0	2	2	-25	–	–	–	–
O=C(CN1CCSCC1)Nc1nc2cc3nc(NC(=O)CN4CCSCC4)sc3cc2s1	0	43	7	6	–	–	–	–
CC(C)NCC(=O)Nc1nc2cc3nc(NC(=O)CNC(C)C)sc3cc2s1	–	–	28	7	–	–	11	9
CCC1CCCCN1CC(=O)Nc1nc2cc3nc(NC(=O)CN4CCCCC4CC)sc3cc2s1 (stereo unspecified)	34	65	12	-1	–	–	–	–
CCOC(=O)C1CCCCN1CC(=O)Nc1nc2cc3nc(NC(=O)CN4CCCCC4C(=O)OCC)sc3cc2s1 (stereo unspecified)	–	–	20	-16	–	–	0	6
CN(CC(=O)Nc1nc2cc3nc(NC(=O)CN(C)C4CCCC4)sc3cc2s1)C1CCCC1	–	–	6	-18	–	–	3	21
Cc1c2nc(N)sc2c(C(=O)[O-])c2sc(N)nc12.[Na+]	–	–	22	-15	–	–	0	7
O=C(CN1CCN(c2cccc(C(F)(F)F)c2)CC1)Nc1nc2cc3nc(NC(=O)CN4CCN(c5cccc(C(F)(F)F)c5)CC4)sc3cc2s1	–	–	0	4	–	–	73	39
CN1CCN(CC(=O)Nc2nc3cc4nc(NC(=O)CN5CCN(C)CC5)sc4cc3s2)CC1	–	–	28	-25	–	–	0	0
Cl.Cl.O=C(CN1CCOCC1)Nc1nc2cc3nc(NC(=O)CN4CCOCC4)sc3cc2s1	–	–	17	-21	–	–	21	18
CC1CCN(CC(=O)Nc2nc3cc4nc(NC(=O)CN5CCC(C)CC5)sc4cc3s2)CC1	–	–	20	-26	–	–	100	70
Nc1nc2c(Cl)c3nc(N)sc3c(C(F)(F)F)c2s1	0	12	13	3	–	–	–	–
CN(C)CC(=O)Nc1nc2cc3nc(NC(=O)CN(C)C)sc3cc2s1	–	–	8	-37	–	–	81	1
O=C(CN1CCCC(CO)C1)Nc1nc2cc3nc(NC(=O)CN4CCCC(CO)C4)sc3cc2s1 (stereo unspecified)	–	–	16	-4	–	–	47	25
O=C(CN1CCN(c2ccc(F)cc2)CC1)Nc1nc2cc3nc(NC(=O)CN4CCN(c5ccc(F)cc5)CC4)sc3cc2s1	–	–	11	12	–	–	79	41
CCN(CC)CC(=O)N(C)c1nc2c(ccc3sc(N(C)C(=O)CN(CC)CC)nc32)s1	–	–	21	4	–	–	34	0
CCN(CC)CC(=O)Nc1nc2c(Cl)c3nc(NC(=O)CN(CC)CC)sc3c(C#N)c2s1.Cl.Cl	–	–	19	-35	–	–	100	80
O=C(CN1CCC(c2ccccc2)CC1)Nc1nc2cc3nc(NC(=O)CN4CCC(c5ccccc5)CC4)sc3cc2s1	–	–	1	-12	–	–	12	40
CC1CCCN(CC(=O)Nc2nc3cc4nc(NC(=O)CN5CCCC(C)C5)sc4cc3s2)C1 (stereo unspecified)	34	63	19	6	–	–	–	–

SMILES	inhibition in vivo at 200 mg/kg (Rattus norvegicus [1]) [%]	inhibition in vivo at 200 mg/kg (Rattus norvegicus [2]) [%]	Inhibition (Rattus norvegicus [3]) [%]	Activity (Rattus norvegicus [4]) [%]	inhibition in vivo at 25 mg/kg (Rattus norvegicus [5]) [%]	inhibition in vivo at 25 mg/kg (Rattus norvegicus [6]) [%]	inhibition in vivo at 50 mg/kg (Rattus norvegicus [7]) [%]	inhibition in vivo at 50 mg/kg (Rattus norvegicus [8]) [%]
CCN(CC)CC(=O)N(CC)c1nc2cc3nc(N(CC)C(=O)CN(CC)CC)sc3cc2s1	–	–	18	-4	–	–	0	14
O=C(CN1CCN(Cc2ccccc2)CC1)Nc1nc2cc3nc(NC(=O)CN4CCN(Cc5ccccc5)CC4)sc3cc2s1	–	–	26	-6	–	–	6	5
O=C(CN1CCCCC1CC1CCCCC1)Nc1nc2cc3nc(NC(=O)CN4CCCCC4CC4CCCCC4)sc3cc2s1 (stereo unspecified)	–	–	0	1	–	–	0	0
O=C(CNc1ccccc1)Nc1nc2cc3nc(NC(=O)CNc4ccccc4)sc3cc2s1	–	–	0	-11	–	–	0	0
O=C(CN1CCC(Cc2ccccc2)CC1)Nc1nc2cc3nc(NC(=O)CN4CCC(Cc5ccccc5)CC4)sc3cc2s1	–	–	9	-16	–	–	13	15
CCN(CC)CC(=O)Nc1nc2c(s1)c(OC)cc1nc(NC(=O)CN(CC)CC)sc12	–	–	32	7	–	–	51	47
CCOC(=O)c1c2sc(NC(=O)CN(CC)CC)nc2c(Cl)c2nc(NC(=O)CN(CC)CC)sc12	–	–	5	-16	–	–	0	0
CC(=O)c1ccc(N2CCN(CC(=O)Nc3nc4cc5nc(NC(=O)CN6CCN(c7ccc(C(C)=O)cc7)CC6)sc5cc4s3)CC2)cc1	–	–	40	-7	–	–	0	0
CC1CC(C)CN(CC(=O)Nc2nc3cc4nc(NC(=O)CN5CC(C)CC(C)C5)sc4cc3s2)C1 (stereo unspecified)	–	–	15	-3	–	–	11	29
CCN(CC)CC(=O)Nc1nc2cc3nc(NC(=O)CN(CC)CC)sc3c(C)c2s1.Cl.Cl	–	–	8	-37	–	–	100	59
O=C(CN1CCN(c2ccccn2)CC1)Nc1nc2cc3nc(NC(=O)CN4CCN(c5ccccn5)CC4)sc3cc2s1	–	–	9	-2	–	–	16	0
Nc1nc2c(Br)c3nc(N)sc3cc2s1	47	37	33	10	–	–	–	–
CCCN(CCC)CC(=O)Nc1nc2cc3nc(NC(=O)CN(CCC)CCC)sc3cc2s1.Cl.Cl	–	–	46	-11	–	–	47	29
O=C(CN1CCCC1)Nc1nc2cc3nc(NC(=O)CN4CCCC4)sc3cc2s1	–	–	17	-21	–	–	21	18
CCOC(=O)N1CCN(CC(=O)Nc2nc3cc4nc(NC(=O)CN5CCN(C(=O)OCC)CC5)sc4cc3s2)CC1.Cl.Cl	–	–	17	-17	–	–	60	26
O=C(CN1CCN(CC(F)(F)F)CC1)Nc1nc2cc3nc(NC(=O)CN4CCN(CC(F)(F)F)CC4)sc3cc2s1	–	–	25	-13	–	–	10	0
CCN(CC)CCCC(C)Nc1nc2cc3nc(NC(C)CCCN(CC)CC)sc3cc2s1 (stereo unspecified)	–	–	0	-17	–	–	0	0
Cl.Cl.O=C(CN1CCCCC1)Nc1nc2cc3nc(NC(=O)CN4CCCCC4)sc3cc2s1	56	79	0.8	-6	–	–	–	–
CCN(CC)C(=O)CNc1nc2cc3nc(NCC(=O)N(CC)CC)sc3cc2s1	–	–	5	-18	–	–	55	58
CCN(CC)CC(=O)N(C)c1nc2cc3nc(N(C)C(=O)CN(CC)CC)sc3cc2s1.Cl.Cl	–	–	16	-16	–	–	16	0
CC1CN(CC(=O)Nc2nc3cc4nc(NC(=O)CN5CC(C)NCC5C)sc4cc3s2)C(C)CN1.Cl.Cl.Cl.Cl (stereo unspecified)	–	–	0	-6	–	–	0	0
O=C(CN1CCNCC1)Nc1nc2cc3nc(NC(=O)CN4CCNCC4)sc3cc2s1	–	–	19	-9	–	–	27	31
